Test results taken from ChEMBL document CHEMBL1131058, “Studies on quinazolines and 1,2,4-benzothiadiazine 1,1-dioxides. 8.1, 2 synthesis and pharmacological evaluation of tricyclic fused quinazolines and 1,2,4-benzothiadiazine 1,1-dioxides as potential alpha1-adrenoceptor antagonists” (J Med Chem, 1998).

Columns and labels:
[1] = Selectivity ratio for binding affinity towards alpha2 and alpha-1 adrenoceptors
Summary of the method: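 Ratio of α2 Ki ([³H]clonidine binding) to α1 Ki ([³H]prazosin binding), both measured in rat cortical membrane competition assays.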

[2] = biological target: T1, Adrenergic receptor alpha-1 (Rattus norvegicus, UniProt P15823+P23944+P43140); assay: Displacement of [3H]-prazosin from Alpha-1 adrenergic receptor of rat cortical membranes; type: cell membranes, Membrane
T1 sequence (P15823 whole entry): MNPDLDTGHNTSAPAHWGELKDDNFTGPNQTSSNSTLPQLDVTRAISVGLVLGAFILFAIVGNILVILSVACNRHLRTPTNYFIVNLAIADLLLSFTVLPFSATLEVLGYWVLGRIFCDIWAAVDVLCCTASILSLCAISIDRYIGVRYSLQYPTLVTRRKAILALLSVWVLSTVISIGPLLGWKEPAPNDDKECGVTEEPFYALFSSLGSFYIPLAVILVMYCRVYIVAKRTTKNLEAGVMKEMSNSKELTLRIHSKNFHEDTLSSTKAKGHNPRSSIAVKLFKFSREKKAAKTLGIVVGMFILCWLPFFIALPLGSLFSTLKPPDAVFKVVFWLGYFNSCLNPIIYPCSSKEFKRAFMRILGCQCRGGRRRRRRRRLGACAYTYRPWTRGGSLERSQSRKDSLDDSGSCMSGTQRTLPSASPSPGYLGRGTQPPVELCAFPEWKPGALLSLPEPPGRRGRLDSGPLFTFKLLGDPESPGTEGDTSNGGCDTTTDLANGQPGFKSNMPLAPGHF
T1 sequence (P23944 whole entry): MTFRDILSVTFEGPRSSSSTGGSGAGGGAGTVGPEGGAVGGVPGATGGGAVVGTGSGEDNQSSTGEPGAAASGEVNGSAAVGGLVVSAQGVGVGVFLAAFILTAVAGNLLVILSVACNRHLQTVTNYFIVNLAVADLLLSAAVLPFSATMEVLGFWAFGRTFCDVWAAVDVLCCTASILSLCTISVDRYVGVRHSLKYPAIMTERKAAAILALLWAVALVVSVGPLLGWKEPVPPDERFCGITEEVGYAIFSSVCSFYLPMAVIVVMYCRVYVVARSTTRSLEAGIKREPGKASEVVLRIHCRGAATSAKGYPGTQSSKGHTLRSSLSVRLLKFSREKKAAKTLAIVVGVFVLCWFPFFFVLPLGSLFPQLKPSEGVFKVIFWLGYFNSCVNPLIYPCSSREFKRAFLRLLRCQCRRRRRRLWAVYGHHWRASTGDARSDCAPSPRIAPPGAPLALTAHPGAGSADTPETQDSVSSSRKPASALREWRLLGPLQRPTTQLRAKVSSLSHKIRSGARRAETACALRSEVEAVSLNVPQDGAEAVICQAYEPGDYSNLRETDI
T1 sequence (P43140 whole entry): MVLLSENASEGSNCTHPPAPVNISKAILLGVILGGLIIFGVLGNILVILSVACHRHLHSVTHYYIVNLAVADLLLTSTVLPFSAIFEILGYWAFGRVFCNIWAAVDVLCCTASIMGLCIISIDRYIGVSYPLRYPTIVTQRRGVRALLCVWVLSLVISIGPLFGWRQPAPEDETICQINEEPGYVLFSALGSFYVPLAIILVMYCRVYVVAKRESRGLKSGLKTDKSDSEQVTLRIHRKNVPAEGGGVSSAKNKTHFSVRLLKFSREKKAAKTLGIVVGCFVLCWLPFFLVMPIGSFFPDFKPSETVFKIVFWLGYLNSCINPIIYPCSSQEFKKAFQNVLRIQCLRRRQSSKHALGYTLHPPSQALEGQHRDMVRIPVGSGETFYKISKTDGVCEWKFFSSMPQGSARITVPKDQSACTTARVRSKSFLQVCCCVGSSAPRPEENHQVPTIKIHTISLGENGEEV
Summary of the method: (§1)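 Triplicate competition binding against 0.2-0.25 nM [³H]prazosin in Tris buffer pH 7.4, 30 min at room temperature. Competitor range 0.1-200 nM. Nonspecific binding defined with 10 µM phentolamine. Reaction stopped by GF/B filtration with two cold Tris washes. Membrane protein 300-400 µg per assay. Ki calculated from the data; mean ± SEM of 3-6 experiments.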

[3] = biological target: T2, Alpha-1A adrenergic receptor (Rattus norvegicus, UniProt P43140); assay: Displacement of [3H]prazosin from Alpha-1A adrenergic receptor of rat submaxillary gland membranes; type: cell membranes, Membrane; summary of the method: as §1
T2 sequence (P43140 whole entry): T1 sequence (P43140 whole entry)

Structure (SMILES) | Ratio [1] | Ki [2] [nM] | Ki [3] [nM]
Oc1nc2ccccc2c2ncc(CN3CCN(c4ccccc4Cl)CC3)n12 | 382 | – | –
COc1ccccc1N1CCN(CC2CN=C3c4ccccc4N=C(SC)N32)CC1 (stereo unspecified) | 1080 | 0.9 | 0.93
COc1ccccc1N1CCN(Cc2cnc3c4ccccc4nc(O)n23)CC1 | 1550 | – | –
COc1ccccc1N1CCN(Cc2cn3c(O)nc4ccccc4c3n2)CC1 | 1030 | – | –
COc1ccccc1N1CCN(CC2CN3C(=O)Nc4ccccc4C3=N2)CC1 (stereo unspecified) | 247 | 0.93 | 0.65
COc1ccccc1N1CCN(C[C@@H]2CN=C3c4ccccc4N=C(SC)N32)CC1 | 62.5 | 144 | 122
COc1ccccc1N1CCN(C[C@H]2CN=C3c4ccccc4N=C(SC)N32)CC1 | 3500 | 1 | 1.5
COc1ccccc1N1CCN(C[C@H]2CN=C3c4ccccc4NC(=O)N32)CC1 | 1410 | 0.13 | 0.23
COc1ccccc1N1CCN(C[C@@H]2CN=C3c4ccccc4NC(=O)N32)CC1 | > 384 | 26 | 55
